Measurements taken from ChEMBL document CHEMBL1154778, “Synthesis and biological evaluation of C-5 methyl substituted 4-arylthio and 4-aryloxy-3-Iodopyridin-2(1H)-one type anti-HIV agents” (J Med Chem, 2009).

Tested on: Human immunodeficiency virus 1
Assay: Antiviral activity against HIV1 HXB2 harboring K103N mutant reverse transcriptase infected in human MT4 cells after 5 days by MTT assay
Type: functional, organism-based
Details: Human immunodeficiency virus 1, HXB2, MT4, 120 h
Outline: (§1)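 Mutant viruses were made by recombining the mutant PR-RT sequence into a PR-RT-deleted HIV-1 HXB2 proviral clone. MT4 cells were grown in RPMI 1640 with 10% FCS and antibiotics. Virus at 200 CCID50/well and 30000 cells/well were incubated with varied compound concentrations for 5 days at 37 °C, 5% CO2. MTT viability gave IC50, the concentration giving 50% infection versus the drug-free control.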

SMILES	IC50 [nM]
Cc1cc(C)cc(Oc2c(Cn3ccnn3)c(C)[nH]c(=O)c2I)c1	7.94
CCOCc1c(C)[nH]c(=O)c(I)c1Sc1cc(C)cc(C)c1	1.25
COC1CCCN(Cc2c(C)[nH]c(=O)c(I)c2Oc2cc(C)cc(C)c2)C1 (stereo not given)	6.3
Cc1cc(C)cc(Oc2c(-n3ccnc3C#N)c(C)[nH]c(=O)c2I)c1	12.5
Cc1cc(C)cc(Sc2c(CSc3nccs3)c(C)[nH]c(=O)c2I)c1	7.94
Cc1cc(C)cc(Oc2c(CN3CCSC3)c(C)[nH]c(=O)c2I)c1	15.8
Cc1cc(C)cc(Sc2c(Cn3nc(CC#N)nc3C)c(C)[nH]c(=O)c2I)c1	25.1
Cc1cc(C)cc(Oc2c(CN3CCCC(C#N)C3)c(C)[nH]c(=O)c2I)c1 (stereo not given)	6.3
COCC1CCN(Cc2c(C)[nH]c(=O)c(I)c2Sc2cc(C)cc(C)c2)CC1	19.9
Cc1cc(C)cc(Sc2c(CSCC(C)C)c(C)[nH]c(=O)c2I)c1	10
Cc1cc(C)cc(Sc2c(Cn3cncn3)c(C)[nH]c(=O)c2I)c1	1
Cc1cc(C)cc(Oc2c(Cn3cncn3)c(C)[nH]c(=O)c2I)c1	3.98
Cc1cc(C)cc(Sc2c(CN3CCC(C(N)=O)CC3)c(C)[nH]c(=O)c2I)c1	10
Cc1cc(C)cc(Oc2c(Cn3cccn3)c(C)[nH]c(=O)c2I)c1	6.3
Cc1cc(C)cc(Oc2c(CO)c(C)[nH]c(=O)c2I)c1	158
Cc1cc(C)cc(Sc2c(CSCc3cccs3)c(C)[nH]c(=O)c2I)c1	10
Cc1cc(C)cc(Oc2c(COCc3ccc(F)cc3)c(C)[nH]c(=O)c2I)c1	7.94
Cc1cc(C)cc(Oc2c(COCc3cccs3)c(C)[nH]c(=O)c2I)c1	6.3
CCOCc1c(C)[nH]c(=O)c(I)c1Oc1cc(C)cc(C)c1	6.3
Cc1cc(C)cc(Oc2c(COCC3CCCO3)c(C)[nH]c(=O)c2I)c1 (stereo not given)	31.6
Cc1cc(C)cc(Oc2c(CSCc3cccs3)c(C)[nH]c(=O)c2I)c1	1

Tested on: Human immunodeficiency virus 1
Assay: Antiviral activity against HIV1 HXB2 harboring Y188L mutant reverse transcriptase infected in human MT4 cells after 5 days by MTT assay
Type: functional, organism-based
Details: Human immunodeficiency virus 1, HXB2, MT4, 120 h
Outline: as §1

SMILES	IC50 [nM]
Cc1cc(C)cc(Oc2c(Cn3ccnn3)c(C)[nH]c(=O)c2I)c1	79.4
CCOCc1c(C)[nH]c(=O)c(I)c1Sc1cc(C)cc(C)c1	251
COC1CCCN(Cc2c(C)[nH]c(=O)c(I)c2Oc2cc(C)cc(C)c2)C1 (stereo not given)	39.8
Cc1cc(C)cc(Oc2c(-n3ccnc3C#N)c(C)[nH]c(=O)c2I)c1	125
Cc1cc(C)cc(Sc2c(CSc3nccs3)c(C)[nH]c(=O)c2I)c1	3160
Cc1cc(C)cc(Oc2c(CN3CCSC3)c(C)[nH]c(=O)c2I)c1	251
Cc1cc(C)cc(Sc2c(Cn3nc(CC#N)nc3C)c(C)[nH]c(=O)c2I)c1	199
Cc1cc(C)cc(Oc2c(CN3CCCC(C#N)C3)c(C)[nH]c(=O)c2I)c1 (stereo not given)	199
COCC1CCN(Cc2c(C)[nH]c(=O)c(I)c2Sc2cc(C)cc(C)c2)CC1	3160
Cc1cc(C)cc(Sc2c(CSCC(C)C)c(C)[nH]c(=O)c2I)c1	2510
Cc1cc(C)cc(Sc2c(Cn3cncn3)c(C)[nH]c(=O)c2I)c1	125
Cc1cc(C)cc(Oc2c(Cn3cncn3)c(C)[nH]c(=O)c2I)c1	100
Cc1cc(C)cc(Sc2c(CN3CCC(C(N)=O)CC3)c(C)[nH]c(=O)c2I)c1	1260
Cc1cc(C)cc(Oc2c(Cn3cccn3)c(C)[nH]c(=O)c2I)c1	316
Cc1cc(C)cc(Oc2c(CO)c(C)[nH]c(=O)c2I)c1	3160
Cc1cc(C)cc(Sc2c(CSCc3cccs3)c(C)[nH]c(=O)c2I)c1	794
Cc1cc(C)cc(Oc2c(COCc3ccc(F)cc3)c(C)[nH]c(=O)c2I)c1	79.4
Cc1cc(C)cc(Oc2c(COCc3cccs3)c(C)[nH]c(=O)c2I)c1	50.1
CCOCc1c(C)[nH]c(=O)c(I)c1Oc1cc(C)cc(C)c1	125
Cc1cc(C)cc(Oc2c(COCC3CCCO3)c(C)[nH]c(=O)c2I)c1 (stereo not given)	501
Cc1cc(C)cc(Oc2c(CSCc3cccs3)c(C)[nH]c(=O)c2I)c1	39.8

Tested on: Human immunodeficiency virus 1
Assay: Antiviral activity against HIV1 HXB2 harboring Y181C mutant reverse transcriptase infected in human MT4 cells after 5 days by MTT assay
Type: functional, organism-based
Details: Human immunodeficiency virus 1, HXB2, MT4, 120 h
Outline: as §1

SMILES	IC50 [nM]
Cc1cc(C)cc(Oc2c(Cn3ccnn3)c(C)[nH]c(=O)c2I)c1	31.6
CCOCc1c(C)[nH]c(=O)c(I)c1Sc1cc(C)cc(C)c1	31.6
COC1CCCN(Cc2c(C)[nH]c(=O)c(I)c2Oc2cc(C)cc(C)c2)C1 (stereo not given)	15.8
Cc1cc(C)cc(Oc2c(-n3ccnc3C#N)c(C)[nH]c(=O)c2I)c1	39.8
Cc1cc(C)cc(Sc2c(CSc3nccs3)c(C)[nH]c(=O)c2I)c1	199
Cc1cc(C)cc(Oc2c(CN3CCSC3)c(C)[nH]c(=O)c2I)c1	39.8
Cc1cc(C)cc(Sc2c(Cn3nc(CC#N)nc3C)c(C)[nH]c(=O)c2I)c1	39.8
Cc1cc(C)cc(Oc2c(CN3CCCC(C#N)C3)c(C)[nH]c(=O)c2I)c1 (stereo not given)	31.6
COCC1CCN(Cc2c(C)[nH]c(=O)c(I)c2Sc2cc(C)cc(C)c2)CC1	630
Cc1cc(C)cc(Sc2c(CSCC(C)C)c(C)[nH]c(=O)c2I)c1	199
Cc1cc(C)cc(Sc2c(Cn3cncn3)c(C)[nH]c(=O)c2I)c1	7.94
Cc1cc(C)cc(Oc2c(Cn3cncn3)c(C)[nH]c(=O)c2I)c1	10
Cc1cc(C)cc(Sc2c(CN3CCC(C(N)=O)CC3)c(C)[nH]c(=O)c2I)c1	158
Cc1cc(C)cc(Oc2c(Cn3cccn3)c(C)[nH]c(=O)c2I)c1	31.6
Cc1cc(C)cc(Oc2c(CO)c(C)[nH]c(=O)c2I)c1	158
Cc1cc(C)cc(Sc2c(CSCc3cccs3)c(C)[nH]c(=O)c2I)c1	39.8
Cc1cc(C)cc(Oc2c(COCc3ccc(F)cc3)c(C)[nH]c(=O)c2I)c1	25.1
Cc1cc(C)cc(Oc2c(COCc3cccs3)c(C)[nH]c(=O)c2I)c1	31.6
CCOCc1c(C)[nH]c(=O)c(I)c1Oc1cc(C)cc(C)c1	6.3
Cc1cc(C)cc(Oc2c(COCC3CCCO3)c(C)[nH]c(=O)c2I)c1 (stereo not given)	39.8
Cc1cc(C)cc(Oc2c(CSCc3cccs3)c(C)[nH]c(=O)c2I)c1	19.9

Tested on: Human immunodeficiency virus 1
Assay: Antiviral activity against HIV-1 LAI harboring wild type reverse transcriptase infected in human MT4 cells after 5 days by MTT assay
Type: functional, organism-based
Details: Human immunodeficiency virus 1, LAI, MT4, 120 h
Outline: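 MT4 cells were kept in RPMI 1640 with 10% fetal calf serum and antibiotics at 37 °C, 5% CO2. A range of compound concentrations was incubated with HIV-1 LAI at 200 CCID50/well and 30000 MT4 cells/well for 5 days at 37 °C. Cell viability was read by MTT, and IC50 was the concentration giving 50% infection versus the drug-free control.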

SMILES	IC50 [nM]
Cc1cc(C)cc(Oc2c(Cn3ccnn3)c(C)[nH]c(=O)c2I)c1	2.51
CCOCc1c(C)[nH]c(=O)c(I)c1Sc1cc(C)cc(C)c1	1.99
COC1CCCN(Cc2c(C)[nH]c(=O)c(I)c2Oc2cc(C)cc(C)c2)C1 (stereo not given)	6.3
Cc1cc(C)cc(Oc2c(-n3ccnc3C#N)c(C)[nH]c(=O)c2I)c1	6.3
Cc1cc(C)cc(Sc2c(CSc3nccs3)c(C)[nH]c(=O)c2I)c1	5.01
Cc1cc(C)cc(Oc2c(CN3CCSC3)c(C)[nH]c(=O)c2I)c1	6.3
Cc1cc(C)cc(Sc2c(Cn3nc(CC#N)nc3C)c(C)[nH]c(=O)c2I)c1	5.01
Cc1cc(C)cc(Oc2c(CN3CCCC(C#N)C3)c(C)[nH]c(=O)c2I)c1 (stereo not given)	3.98
COCC1CCN(Cc2c(C)[nH]c(=O)c(I)c2Sc2cc(C)cc(C)c2)CC1	5.01
Cc1cc(C)cc(Sc2c(CSCC(C)C)c(C)[nH]c(=O)c2I)c1	7.94
Cc1cc(C)cc(Sc2c(Cn3cncn3)c(C)[nH]c(=O)c2I)c1	1
Cc1cc(C)cc(Oc2c(Cn3cncn3)c(C)[nH]c(=O)c2I)c1	1.99
Cc1cc(C)cc(Sc2c(CN3CCC(C(N)=O)CC3)c(C)[nH]c(=O)c2I)c1	5.01
Cc1cc(C)cc(Oc2c(Cn3cccn3)c(C)[nH]c(=O)c2I)c1	5.01
Cc1cc(C)cc(Oc2c(CO)c(C)[nH]c(=O)c2I)c1	5
Cc1cc(C)cc(Sc2c(CSCc3cccs3)c(C)[nH]c(=O)c2I)c1	10
Cc1cc(C)cc(Oc2c(COCc3ccc(F)cc3)c(C)[nH]c(=O)c2I)c1	7.94
Cc1cc(C)cc(Oc2c(COCc3cccs3)c(C)[nH]c(=O)c2I)c1	6.3
CCOCc1c(C)[nH]c(=O)c(I)c1Oc1cc(C)cc(C)c1	0.63
Cc1cc(C)cc(Oc2c(COCC3CCCO3)c(C)[nH]c(=O)c2I)c1 (stereo not given)	7.94
Cc1cc(C)cc(Oc2c(CSCc3cccs3)c(C)[nH]c(=O)c2I)c1	2.51

Tested on: not listed separately
Assay: Selectivity index, ratio of CC50 for human MT4 cells to IC50 for HIV-1 LAI harboring wild type reverse transcriptase infected in human MT4 cells
Type: functional
Details: not given
Outline: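 Cytotoxicity was measured in mock-infected MT4 cultures (30000 cells/well) given the same compound concentration range, run in parallel with the infected cultures for 5 days at 37 °C, 5% CO2, with MTT viability. CC50 was the concentration reducing viability by 50% versus the drug-free control. SI was CC50 divided by IC50 against HIV-1 LAI.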

SMILES	Ratio CC50/IC50
Cc1cc(C)cc(Oc2c(Cn3ccnn3)c(C)[nH]c(=O)c2I)c1	>39810
CCOCc1c(C)[nH]c(=O)c(I)c1Sc1cc(C)cc(C)c1	50119
COC1CCCN(Cc2c(C)[nH]c(=O)c(I)c2Oc2cc(C)cc(C)c2)C1 (stereo not given)	>15849
Cc1cc(C)cc(Oc2c(-n3ccnc3C#N)c(C)[nH]c(=O)c2I)c1	>15848
Cc1cc(C)cc(Sc2c(CSc3nccs3)c(C)[nH]c(=O)c2I)c1	15849
Cc1cc(C)cc(Oc2c(CN3CCSC3)c(C)[nH]c(=O)c2I)c1	>15848
Cc1cc(C)cc(Sc2c(Cn3nc(CC#N)nc3C)c(C)[nH]c(=O)c2I)c1	>19953
Cc1cc(C)cc(Oc2c(CN3CCCC(C#N)C3)c(C)[nH]c(=O)c2I)c1 (stereo not given)	19953
COCC1CCN(Cc2c(C)[nH]c(=O)c(I)c2Sc2cc(C)cc(C)c2)CC1	7943
Cc1cc(C)cc(Sc2c(CSCC(C)C)c(C)[nH]c(=O)c2I)c1	>12589
Cc1cc(C)cc(Sc2c(Cn3cncn3)c(C)[nH]c(=O)c2I)c1	>25119
Cc1cc(C)cc(Oc2c(Cn3cncn3)c(C)[nH]c(=O)c2I)c1	>50118
Cc1cc(C)cc(Sc2c(CN3CCC(C(N)=O)CC3)c(C)[nH]c(=O)c2I)c1	>19953
Cc1cc(C)cc(Oc2c(Cn3cccn3)c(C)[nH]c(=O)c2I)c1	>19952
Cc1cc(C)cc(Oc2c(CO)c(C)[nH]c(=O)c2I)c1	>19953
Cc1cc(C)cc(Sc2c(CSCc3cccs3)c(C)[nH]c(=O)c2I)c1	>10000
Cc1cc(C)cc(Oc2c(COCc3ccc(F)cc3)c(C)[nH]c(=O)c2I)c1	>12589
Cc1cc(C)cc(Oc2c(COCc3cccs3)c(C)[nH]c(=O)c2I)c1	>15849
CCOCc1c(C)[nH]c(=O)c(I)c1Oc1cc(C)cc(C)c1	>158489
Cc1cc(C)cc(Oc2c(COCC3CCCO3)c(C)[nH]c(=O)c2I)c1 (stereo not given)	>12589
Cc1cc(C)cc(Oc2c(CSCc3cccs3)c(C)[nH]c(=O)c2I)c1	>39811
